# High-throughput results deposited in PubChem by Sanford-Burnham Center for Chemical Genomics.
# SUMO1 PPI mod = alters human SUMO1 binding to SIM partners; P63165; SUMO1 binding to a labelled peptide, TR-FRET, 1 h; inhibition, % at 20 µM; 0.33% of 360,000 active; in the data active means inhibition above about 37%
# Target sequence (P63165 whole entry, looked up): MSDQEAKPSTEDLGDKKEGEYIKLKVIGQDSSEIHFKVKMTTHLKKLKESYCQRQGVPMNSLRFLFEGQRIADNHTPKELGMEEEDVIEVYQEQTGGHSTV
# Scp-1 inhibitor = inhibitors of human Scp-1 phosphatase. Q9GZU7. Recombinant Scp1, phosphopeptide, malachite green phosphate absorbance. inhibition, % at 20 µM. 0.88% of 340,000 active. AID 493091;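 active means inhibition above about 50% at 20 µM, limit read from the data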;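 further: plate controls were DMSO wells with enzyme for no effect and wells lacking enzyme for full effect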
#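 Test system: SCP-1 phosphatase catalytic domain, residues 76-261 | Compound dosing: One concentration, 20 µM, with 1.0% DMSO | Schedule: 45 min room-temperature reaction, 5 min colour, 30 min stabiliser | Detection: Absorbance at 630 nm | Read-out basis: % inhibition of SCP-1 phosphate liberation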
# FAS TE block = inhibitors of human fatty acid synthase thioesterase domain. 0.67% of 360,000 active. inhibition, % at 15 µM. recombinant FAS-TE, OMFH fluorogenic substrate, fluorescence endpoint. P49327;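 active means compounds whose normalised, plate-corrected inhibition of enzyme fluorescence in the single-dose primary screen is 50% or more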;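 further: 0% = DMSO with enzyme and 100% = substrate without enzyme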
# STEP block = STEP (human) phosphatase inhibition | recombinant STEP, OMFP fluorogenic substrate, fluorescence | inhibition, % at 20 µM | 0.25% of 360,000 active;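 active means inhibition at 20 µM, scaled per plate between control wells, above about 37%, limit read from the data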;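 further: 0% = DMSO with enzyme and substrate and 100% = substrate only without enzyme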
#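 Also added – OMFP at 25 µM · Test system – STEP tyrosine phosphatase · Technique – FITC-channel fluorescence of OMFP product · Schedule – 20 min at room temperature, dark · Evaluation – control-normalized % inhibition with plate pattern correction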
# LMPTP block = LMPTP (human) inhibition; AID 651560; inhibition, % at 20 µM; 0.22% of 360,000 active; recombinant LMPTP-A, OMFP fluorogenic substrate, fluorescence intensity;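 active means compounds that cut the enzyme signal by at least half of the control window in the single-dose screen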;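 further: plate controls were DMSO wells with enzyme plus substrate for no effect and substrate without enzyme for full effect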
# Target sequence (P24666 whole entry, looked up): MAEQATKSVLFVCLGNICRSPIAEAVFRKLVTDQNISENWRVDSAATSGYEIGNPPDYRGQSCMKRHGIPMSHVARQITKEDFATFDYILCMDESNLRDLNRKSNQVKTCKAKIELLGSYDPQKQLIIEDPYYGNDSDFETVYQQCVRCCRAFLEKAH
#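 test system = LMPTP-A | amount = 0.625 nM LMPTP-A final | reagent = fluorogenic phosphatase substrate OMFP at 400 µM final | incubation = 50 min at room temperature | benchmarks = no-enzyme low control, uninhibited high control | medium = Bis-Tris pH 6.0, DTT, detergent | signal = fluorescence intensity of OMFP turnover product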
# FAS-TE conf = confirmation of human fatty acid synthase thioesterase inhibitors | shares compounds with FAS TE block | recombinant FAS-TE, OMFH fluorogenic substrate, fluorescence | inhibition, % at 15 µM | 45% of 2,300 active;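 active means compounds inhibiting the enzyme by at least 50% at 15 µM in any one of the replicates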;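 further: 0% = enzyme with DMSO only and 100% = wells lacking enzyme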
# * = called active by the depositor; / = no result given. Only some compounds are listed: those with a hit (about 1.9% of all), similar ones and a draw of the others.
SMILES,SUMO1 PPI mod,Scp-1 inhibitor,FAS TE block,STEP block,LMPTP block,FAS-TE conf
COc1ccc(C2Nc3ccccc3NC3=C2C(=O)CC(C)(C)C3)cc1OC (configuration not stated),-2,0,-7,-2,-1,/
Cc1ccc(CN2C(=O)CCC2(C)c2nnnn2-c2ccc3c(c2)OCCO3)cc1 (configuration not stated),1,/,-10,/,2,/
CN(C)S(=O)(=O)c1cccc(NC(=O)c2cc([N+](=O)[O-])ccc2N2CCCCC2)c1,-22,-2,59*,2,1,55*
CC1CCCCN1S(=O)(=O)c1ccc(C(=O)Nc2ccccc2-c2nc3ccccc3[nH]2)cc1 (configuration not stated),1,-17,31,2,2,/
COc1cc2ncc(S(=O)(=O)c3ccccc3)c(N3CCC4(CC3)OCCO4)c2cc1OC,5,-2,82*,-3,0,82*
Cc1ccc(CNC(=O)CNC(=O)c2ccc(Br)o2)cc1,-5,-6,-1,-1,1,/
O=C(Nc1cccc(S(=O)(=O)NC2=NCCC2)c1)c1cn(-c2ccccc2)nc1-c1ccc(F)cc1,1,0,24,0,3,/
COC(=O)C[C@H]1C=C[C@H](NC(=O)c2cccc(F)c2)[C@@H](CO)O1,-1,/,/,/,-2,/
C[C@@]12C(=O)Nc3ccc(Br)cc3C(=O)N1[C@H]1c3cc(Cl)ccc3OC[C@@H]1[C@@H]2c1ccccc1,0,-5,94*,3,3,13
Cc1ccc(N2C(=O)C3CC(c4ccccc4)=C4C5C=CC(C6C(=O)N(c7ccc(C)cc7)C(=O)C56)C4C3C2=O)cc1 (configuration not stated),5,-10,85*,2,3,9
C=CCOc1c(Br)cc(/C=N/Nc2ccc(C(=O)O)cc2)cc1OCC,10,12,54*,0,3,72*
Nc1ccc(C(=O)N2CCN(S(=O)(=O)c3ccc(Br)cc3)CC2)cc1[N+](=O)[O-],-23,-6,22,2,1,/
CC(C)Oc1cc(F)ccc1-c1cc(C(=O)NCc2ccccn2)[nH]n1,2,/,-8,-2,1,/
CCN1C(=O)[C@H]2[C@@H](c3ccc(C)cc3)N3C(=O)N(c4ccc(C)cc4)C(=O)[C@@]3(Cc3ccc(Cl)cc3)[C@H]2C1=O,9,-4,60*,0,2,20
COc1ccc(C2=Nc3ccccc3N(C(=O)c3ccc(C(F)(F)F)cc3)C2C(=O)Nc2ccc3c(c2)OCCO3)cc1 (configuration not stated),-2,/,/,/,1,/
Cc1ccc2c(c1)C(c1ccccc1)N(C(=O)c1cccc([N+](=O)[O-])c1)CC(=O)N2 (configuration not stated),-19,-9,78*,0,1,87*
Cc1ccc(C)n1-c1sc2c(c1C(=O)O)CCCC2,7,43,-3,5,0,/
CCN(CC)c1ccc(NC(=O)CSc2ccsc2[N+](=O)[O-])c(C)c1,-6,19,3,5,2,/
CCN(CC)C(=O)C1CCCN(c2ccc([N+](=O)[O-])cc2/C=N/NC(=O)c2cccc([N+](=O)[O-])c2)C1 (configuration not stated),-13,-2,77*,4,3,26
CC(C)C[C@H]1CN(CCCC[C@H]2CNC(=O)C(=O)N2CCc2ccccc2)C(=O)C(=O)N1Cc1ccccc1,0,/,-7,/,-2,/
CCC(C)c1ccc2oc(-c3ccc(NC(=O)Cn4cnc5c(=O)n(C)c(=O)n(C)c54)cc3)nc2c1 (configuration not stated),0,-6,73*,4,-1,6
CCOC(=O)[C@@H]1[C@H]2COc3ccc(Br)cc3[C@@H]2N2C(=O)N(c3ccc(C(F)(F)F)cc3)C(=O)[C@]12C,0,-14,58*,1,0,23
CCCCC(=O)N/N=C/c1cc([N+](=O)[O-])ccc1N1CCOCC1,-22,0,66*,2,-1,74*
Cn1cc([N+](=O)[O-])c(C(=O)Nc2ccc(C3CCCCC3)cc2)n1,-21,-9,52*,-2,2,49
Cc1ccc(S(=O)(=O)N2[C@@H](c3ccc(Br)cc3)C(C(=O)O)=CC[C@H]2c2cccc(Cl)c2)cc1,10,0,13,0,1,/
Cc1nn(Cc2ccc([N+](=O)[O-])cc2)c(=O)n1N(C)c1ncc(C(F)(F)F)cc1Cl,-14,0,79*,-2,1,65*
